Results: ChEMBL document CHEMBL5058577, “EUbOPEN Chemogenomics Library 2 (Multiplex)” (2022)

System: HEK-293T
Test: Multiplex assay against HEK293T
Assay type: toxicity, cell-based
Conditions: human
Summary of the method: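 Live cells were stained at seeding with Hoechst33342, BioTracker Green Microtubule Cytoskeleton Dye, MitoTracker Red and Annexin V Alexa Fluor 680, then imaged on a CQ1 microscope at 37°C and 5% CO2 after compound addition. CellPathfinder machine-learning gating split cells into Hoechst high-intensity objects or normal cells. Normal cells were split into healthy, pyknosed or fragmented nuclei, and pyknosed cells into mitotic or apoptotic. Tubulin, mitochondrial-mass and membrane-permeability phenotypes are per cents of healthy-nucleus cells.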

[1] = 12 h, 1 µM, compound concentration 1 uM, replicate 1
[2] = 12 h, 1 µM, compound concentration 1 uM, replicate 2
[3] = 12 h, 10 µM, compound concentration 10 uM, replicate 1
[4] = 12 h, 10 µM, compound concentration 10 uM, replicate 2
[5] = 24 h, 1 µM, compound concentration 1 uM, replicate 1
[6] = 24 h, 1 µM, compound concentration 1 uM, replicate 2
[7] = 24 h, 10 µM, compound concentration 10 uM, replicate 1
[8] = 24 h, 10 µM, compound concentration 10 uM, replicate 2
[9] = 48 h, 1 µM, compound concentration 1 uM, replicate 1
[10] = 48 h, 1 µM, compound concentration 1 uM, replicate 2
[11] = 48 h, 10 µM, compound concentration 10 uM, replicate 1
[12] = 48 h, 10 µM, compound concentration 10 uM, replicate 2

With `CN1CCN(c2cc(-c3ccccc3)nc(N)n2)CC1` the “Population Apoptotic (%)” value [1] was 40%, the “Population Fragmented Nuclei (%)” value [1] was 8% and the “Population Healthy Nuclei (%)” value [1] was 79%. The “Population Hoechst High Intensity Objects (%)” value [1] was 6%, the “Population Membrane Permeable-Phenotype (%)” value [1] was 0% and the “Population Mitochondria Different-Phenotype (%)” value [1] was 35%. For the same molecule, the “Population Mitotic Cells (%)” value [1] was 60%, the “Population Normal (%)” value [1] was 93% and the “Population Pyknosed Nuclei (%)” value [1] was 11%. The “Population Tubulin-Different-Phenotype (%)” value [1] was 21%, the “Total Cell Count” value [1] was 383 and the “Population Apoptotic (%)” value [2] was 34%. For the same molecule, the “Population Fragmented Nuclei (%)” value [2] was 5%, the “Population Healthy Nuclei (%)” value [2] was 84% and the “Population Mitochondria Different-Phenotype (%)” value [2] was 48%. For the same molecule, the “Population Mitotic Cells (%)” value [2] was 65%, the “Population Pyknosed Nuclei (%)” value [2] was 10% and the “Population Tubulin-Different-Phenotype (%)” value [2] was 16%. The “Total Cell Count” value [2] was 354, the “Population Apoptotic (%)” value [3] was 23% and the “Population Fragmented Nuclei (%)” value [3] was 7%. The “Population Healthy Nuclei (%)” value [3] was 82%, the “Population Hoechst High Intensity Objects (%)” value [3] was 7% and the “Population Membrane Permeable-Phenotype (%)” value [3] was 0%. For the same molecule, the “Population Mitochondria Different-Phenotype (%)” value [3] was 46%, the “Population Mitotic Cells (%)” value [3] was 76% and the “Population Normal (%)” value [3] was 92%. For the same molecule, the “Population Pyknosed Nuclei (%)” value [3] was 9%, the “Population Tubulin-Different-Phenotype (%)” value [3] was 30% and the “Total Cell Count” value [3] was 416. The “Population Apoptotic (%)” value [4] was 36%, the “Population Fragmented Nuclei (%)” value [4] was 6% and the “Population Healthy Nuclei (%)” value [4] was 81%. The “Population Hoechst High Intensity Objects (%)” value [4] was 10%, the “Population Mitochondria Different-Phenotype (%)” value [4] was 63% and the “Population Mitotic Cells (%)” value [4] was 63%. For the same molecule, the “Population Normal (%)” value [4] was 89%, the “Population Pyknosed Nuclei (%)” value [4] was 12% and the “Population Tubulin-Different-Phenotype (%)” value [4] was 20%. The “Total Cell Count” value [4] was 296, the “Population Apoptotic (%)” value [5] was 20% and the “Population Fragmented Nuclei (%)” value [5] was 9%. The “Population Healthy Nuclei (%)” value [5] was 79%, the “Population Hoechst High Intensity Objects (%)” value [5] was 4% and the “Population Membrane Permeable-Phenotype (%)” value [5] was 1%. For the same molecule, the “Population Mitochondria Different-Phenotype (%)” value [5] was 16%, the “Population Mitotic Cells (%)” value [5] was 79% and the “Population Normal (%)” value [5] was 95%. The “Population Pyknosed Nuclei (%)” value [5] was 11%, the “Population Tubulin-Different-Phenotype (%)” value [5] was 12% and the “Total Cell Count” value [5] was 488. For the same molecule, the “Population Apoptotic (%)” value [6] was 36%, the “Population Healthy Nuclei (%)” value [6] was 82% and the “Population Mitochondria Different-Phenotype (%)” value [6] was 24%. The “Population Mitotic Cells (%)” value [6] was 63%, the “Population Pyknosed Nuclei (%)” value [6] was 8% and the “Population Tubulin-Different-Phenotype (%)” value [6] was 8%. For the same molecule, the “Total Cell Count” value [6] was 480, the “Population Apoptotic (%)” value [7] was 44% and the “Population Fragmented Nuclei (%)” value [7] was 13%. The “Population Healthy Nuclei (%)” value [7] was 75%, the “Population Hoechst High Intensity Objects (%)” value [7] was 6% and the “Population Membrane Permeable-Phenotype (%)” value [7] was 0%. For the same molecule, the “Population Mitochondria Different-Phenotype (%)” value [7] was 32%, the “Population Mitotic Cells (%)” value [7] was 55% and the “Population Normal (%)” value [7] was 93%. For the same molecule, the “Population Pyknosed Nuclei (%)” value [7] was 11%, the “Population Tubulin-Different-Phenotype (%)” value [7] was 19% and the “Total Cell Count” value [7] was 577. For the same molecule, the “Population Apoptotic (%)” value [8] was 34%, the “Population Fragmented Nuclei (%)” value [8] was 9% and the “Population Healthy Nuclei (%)” value [8] was 79%. For the same molecule, the “Population Hoechst High Intensity Objects (%)” value [8] was 9%, the “Population Mitochondria Different-Phenotype (%)” value [8] was 50% and the “Population Mitotic Cells (%)” value [8] was 65%. The “Population Normal (%)” value [8] was 90%, the “Population Tubulin-Different-Phenotype (%)” value [8] was 17% and the “Total Cell Count” value [8] was 378. The “Population Apoptotic (%)” value [9] was 23%, the “Population Fragmented Nuclei (%)” value [9] was 13% and the “Population Healthy Nuclei (%)” value [9] was 78%. The “Population Hoechst High Intensity Objects (%)” value [9] was 1%, the “Population Membrane Permeable-Phenotype (%)” value [9] was 1% and the “Population Mitochondria Different-Phenotype (%)” value [9] was 12%. The “Population Mitotic Cells (%)” value [9] was 76%, the “Population Normal (%)” value [9] was 98% and the “Population Pyknosed Nuclei (%)” value [9] was 7%. For the same molecule, the “Population Tubulin-Different-Phenotype (%)” value [9] was 12%, the “Total Cell Count” value [9] was 745 and the “Population Apoptotic (%)” value [10] was 14%. The “Population Healthy Nuclei (%)” value [10] was 80%, the “Population Hoechst High Intensity Objects (%)” value [10] was 2% and the “Population Membrane Permeable-Phenotype (%)” value [10] was 0%. The “Population Mitochondria Different-Phenotype (%)” value [10] was 14%, the “Population Mitotic Cells (%)” value [10] was 85% and the “Population Normal (%)” value [10] was 97%. For the same molecule, the “Population Pyknosed Nuclei (%)” value [10] was 6%, the “Population Tubulin-Different-Phenotype (%)” value [10] was 9% and the “Total Cell Count” value [10] was 804. For the same molecule, the “Population Apoptotic (%)” value [11] was 16%, the “Population Fragmented Nuclei (%)” value [11] was 17% and the “Population Healthy Nuclei (%)” value [11] was 75%. The “Population Hoechst High Intensity Objects (%)” value [11] was 3%, the “Population Membrane Permeable-Phenotype (%)” value [11] was 0% and the “Population Mitochondria Different-Phenotype (%)” value [11] was 25%. The “Population Mitotic Cells (%)” value [11] was 83%, the “Population Normal (%)” value [11] was 96% and the “Population Pyknosed Nuclei (%)” value [11] was 6%. The “Population Tubulin-Different-Phenotype (%)” value [11] was 14%, the “Total Cell Count” value [11] was 861 and the “Population Apoptotic (%)” value [12] was 27%. The “Population Fragmented Nuclei (%)” value [12] was 13%, the “Population Healthy Nuclei (%)” value [12] was 81% and the “Population Membrane Permeable-Phenotype (%)” value [12] was 1%. For the same molecule, the “Population Mitochondria Different-Phenotype (%)” value [12] was 24%, the “Population Mitotic Cells (%)” value [12] was 72% and the “Population Pyknosed Nuclei (%)” value [12] was 4%. For the same molecule, the “Population Tubulin-Different-Phenotype (%)” value [12] was 11% and the “Total Cell Count” value [12] was 645.
